Source: PubChem BioAssay (The Scripps Research Institute Molecular Screening Center)
Most compounds without a hit are left out; they make up all but 1.5% or so of the library.
V1aR counter: agonists of human V1a receptor, primary screen, counter-screen for OXTR agonist project, fluorescence, CHO-V1R cells; actives 0.25% (n = 320,000); Vasopressin V1a receptor (Homo sapiens), P37288; Fluo-8 calcium fluorescence, agonist mode; 0% DMSO, 100% 3 nM vasopressin; activation, % at 3 µM;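 active = activation above the mean activation of all tested compounds plus 3 SD, per screening run, cut at about 20% in these data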;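 note: signal is peak over basal fluorescence ratio across a 100 second FLIPR read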
M4 ag: human M4 muscarinic receptor agonists, primary screen, CHO-K1 cells, Fluo-8 calcium fluorescence. Muscarinic acetylcholine receptor M4 (Homo sapiens), P08173. CHO-K1 hM4/Gqi5; vehicle 0%, full acetylcholine response 100%. activation, % at 3 µM. actives 0.14% (n = 360,000). AID 624127, 2012;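 active = activation above the run mean over all test wells plus 3 SD, cut at about 32% in these data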;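 note: peak over basal fluorescence ratio per well then scaled between controls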
OXTR potentiator: human OXTR potentiators, primary screen, fluorescence, CHO-OTR cells, Fluo-8 calcium | AID 2445, 2010 | Fluo-8 calcium fluorescence, potentiator mode; 0% = oxytocin EC15, 100% = EC100 | actives 0.061% (n = 320,000) | Oxytocin receptor (Homo sapiens), P30559 | activation, % at 3 µM;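 active = activation above that plate's cutoff, the mean activation of tested compounds plus 3 SD, cut at about 6.6% in these data, passing the limit was not always enough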
Target sequence (P30559 whole entry, looked up): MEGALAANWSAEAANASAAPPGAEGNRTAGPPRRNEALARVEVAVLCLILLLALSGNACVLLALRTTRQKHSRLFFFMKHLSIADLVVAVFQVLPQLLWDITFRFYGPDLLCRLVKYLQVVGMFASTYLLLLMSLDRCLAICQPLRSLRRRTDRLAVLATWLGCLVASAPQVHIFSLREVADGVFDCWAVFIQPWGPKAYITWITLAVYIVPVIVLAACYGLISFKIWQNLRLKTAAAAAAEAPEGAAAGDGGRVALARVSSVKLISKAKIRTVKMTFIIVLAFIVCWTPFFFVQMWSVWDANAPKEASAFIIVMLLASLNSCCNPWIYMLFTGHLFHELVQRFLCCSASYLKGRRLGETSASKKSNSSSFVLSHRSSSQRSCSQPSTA
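Assay system: CHO cell line stably expressing human OTR | Also added: Oxytocin at about EC15, sub-maximal agonist stimulus | Times: Compound 6 min at room temperature before oxytocin, 100 s read | Measured by: Fluo-8 intracellular calcium fluorescence, ex 470-495, em 515-575 nm | Controls: EC15 oxytocin alone as 0%, 75 nM oxytocin as 100%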
OXTR ag: human OXTR agonists, primary screen, fluorescence, CHO-OTR cells, Fluo-8 calcium; Oxytocin receptor (Homo sapiens), P30559; Fluo-8 calcium fluorescence; normalized: DMSO 0%, oxytocin 100%; activation, % at 3 µM; actives 0.32% (n = 320,000); AID 2435, 2010;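 active = activation above the mean of all tested compounds plus 3 SD, cutoff set per screening run, cut at about 20% in these data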;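 note: peak over basal fluorescence ratio from a 100 s FLIPR kinetic read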
M4 antag: human M4 muscarinic receptor antagonists, primary screen, CHO cells, Fluo-8 calcium fluorescence; inhibition, % at 3 µM; CHO-hM4 cells, ACh EC80; Muscarinic acetylcholine receptor M4 (Homo sapiens), P08173; actives 0.73% (n = 360,000);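 active = inhibition above its plate's cutoff, the mean inhibition of sample wells plus 3 SD, cut at about 27% in these data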
M4 PAM: human M4 muscarinic receptor positive allosteric modulators, primary screen, CHO-K1 cells, Fluo-8 calcium fluorescence; Muscarinic acetylcholine receptor M4 (Homo sapiens), P08173; CHO-K1 hM4/Gqi5, ACh EC20; 0% = ACh EC20, 100% = maximal ACh; activation, % at 3 µM; actives 0.4% (n = 360,000); AID 624126, 2012;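 active = activation above its plate's cutoff, the mean activation of sample wells plus 3 SD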
Of the large screens only hits and unclear results are named; the others gave an inactive call.

O=C(Nc1cccc(S(=O)(=O)C(F)(F)F)c1)[C@H]1C[C@H](O)[C@@H](CO)O1	none (no result: V1aR counter, OXTR potentiator, OXTR ag)
O=C(O)c1cc([N+](=O)[O-])c(Sc2nc3ccccc3[nH]2)c([N+](=O)[O-])c1	none
O=C(c1cccc(Cl)c1)N1CCN(c2ccccn2)CC1	none
COc1ccc(Oc2c(C)oc3c(CN4CCOCC4)c(O)ccc3c2=O)cc1	M4 antag 41
Cc1ccccc1Cc1c(C)nc2nc(SCC(=O)NCCCN3CCCC3)nn2c1C	none
O=c1cc(S(=O)(=O)Cc2ccccc2)[nH]c(=O)[nH]1	none (no result: V1aR counter, OXTR potentiator, OXTR ag)
O=C(O)C1CCN(C(=O)COc2ccc3c(c2)oc(=O)c2ccccc23)CC1	none
CCc1nc2ccc(C(=O)NCCN3CCCC3)cn2c1N(C)Cc1ccc(OC)cc1	M4 antag 55.9 (no result: V1aR counter, OXTR potentiator, OXTR ag)
CC(C)[C@H](NC(=O)C1CCN(S(=O)(=O)c2ccccc2)CC1)C(=O)NCc1ccccc1	M4 PAM 15
Cc1ccc(-n2ncc(C#N)c2/N=C/N2CCOCC2)cc1	M4 PAM 21.6
O=c1[nH]c(=O)n(C2OC(CO)C(O)C2O)cc1N1CCOCC1 (stereo unspecified)	none (no result: V1aR counter, OXTR potentiator, OXTR ag)
CCn1c(NC(=O)c2ccccc2F)c(-c2cccs2)c(=O)c2ccccc21	M4 antag 29
Cc1ccnc2nc(C(=O)NC3=NCCS3)nn12	M4 PAM 26.4
O=c1ccc2c(o1)/C(=C/C=C(Cl)Cl)CCC2	none
COc1ccc(NC(=O)c2cc(S(=O)(=O)N3CCCCC3)c[nH]2)cc1	none
COc1cc(NC(=O)c2cc3nc(C)cc(C)n3n2)c(OC)cc1Cl	M4 PAM 28.1
CC1CCCC(NC(=O)CCNC(=O)c2ccc([N+](=O)[O-])cc2)C1C (stereo unspecified)	none
O=c1cc(-c2ccc(O)cc2)oc2ccc(O)cc12	M4 PAM 42
CCCOc1ccc(C(=O)NNC(=S)NC(=O)c2cccs2)cc1	V1aR counter 85, M4 ag 110, OXTR ag 79, M4 antag 63
Cc1cc(C(=O)N/N=C2/CC(C)CC(C)(C)C2)c(C)o1 (stereo unspecified)	M4 PAM 25.8
O=C(O)c1cc(Cl)ccc1-c1ccc(/C=C/c2cc(C(F)(F)F)[nH]c(=O)n2)o1	M4 ag 39.4
COc1ccc2sc(C)nc2c1NC(C)=O	none
CC(=O)Nc1ccc(S(=O)(=O)NCCC(=O)OCC(=O)NCc2ccccc2)cc1	none
O=C(Cc1ccc(Br)cc1)N1CCN(C(=O)c2ccccc2)CC1	none
O=C(NC1CCCC1)C(c1ccccc1)n1c(-c2ccc3c(c2)CCO3)nc2ccccc21 (stereo unspecified)	none (no result: V1aR counter, OXTR potentiator, OXTR ag)
CC(C(O)C12CC3CC(CC(C3)C1)C2)N1CCCCC1 (stereo unspecified)	M4 antag 40
O=C(NC1CCCC1)C1C(c2ccccc2)=Nc2ccccc2N1C(=O)c1ccc(C(F)(F)F)cc1 (stereo unspecified)	none (no result: V1aR counter, OXTR potentiator, OXTR ag)
COc1ccc(S(=O)(=O)N2CCC[C@@H]2C(=O)N2CCC[C@H]2C(=O)NCc2ccncc2)cc1C	none (no result: V1aR counter, OXTR potentiator, OXTR ag)
CCOc1cc(N2CCOCC2)c(OCC)cc1NC(=O)c1cc(-c2ccco2)nc2ccccc12	M4 antag 28.5
Cc1cc(Nc2ccc(C)c(Br)c2)n2nc(C)nc2n1	none
CCCCc1ccc(NC(=O)COC(=O)c2ccc3ncsc3c2)cc1	none (no result: V1aR counter, OXTR potentiator, OXTR ag)
CCOC(=O)c1ccc(NC(=S)NCCc2ccccc2F)cc1	M4 antag 29
O=C(Nc1ccccc1)c1cc(C2CCCCN2S(=O)(=O)c2ccc(F)cc2F)on1 (stereo unspecified)	none (no result: V1aR counter, OXTR potentiator, OXTR ag)
O=P(c1ccccc1)(c1ccccc1)c1ccc(O)cc1	none
COc1ccc(N2CCN(c3ncnc4c3[nH]c3ccccc34)CC2)cc1	M4 antag 28
O=Cc1ccccc1OCCOc1ccccc1C=O	M4 antag 26.8
CC(=O)CC(=O)Nc1ccc(Nc2ccccc2)cc1	M4 antag 29.9
COc1ccc(S(=O)(=O)N2CCOC23CCN(S(=O)(=O)c2ccc(F)cc2)CC3)cc1	M4 antag 29
CC(C)c1cc(-c2cc(C(=O)NCc3ccccc3)on2)nc(NCC2CC2)n1	V1aR counter 35.3, M4 ag 42.9, OXTR ag 30.6, M4 antag 41.3
CCCCN1CC(=O)N2Cc3[nH]c4ccccc4c3C[C@H]2C1=O	none
CCOC(=O)CC(=O)Nc1ccccc1C(=O)O	M4 PAM 25.1
C=CCN(c1ccccc1OC)S(=O)(=O)c1cccc(C(=O)OCC(=O)c2c(N)n(C)c(=O)n(C)c2=O)c1	none (no result: V1aR counter, OXTR potentiator, OXTR ag)
O=C(/C=C/c1cc([N+](=O)[O-])ccc1OC(F)F)Nc1cccc(OC(F)F)c1	none
O=C1CCCC(=O)N1c1ccc(Oc2ccc(Cl)cc2)cc1	none
CCN(CC)S(=O)(=O)c1ccc(C(=O)NCc2ccc3c(c2)cc(C)n3C)cc1	M4 antag 55
Cc1c(C(=O)Nc2ccc3c(c2)OCCO3)oc2ccc(Br)cc12	M4 PAM 23.2
CCn1c2ccccc2c2nnc(SCCN3CCCCC3)nc21	M4 antag 27.6
CN(C(=O)COc1ccccc1C(=O)NCCOc1ccccc1)c1ccccc1	M4 antag 59.6
CCC(C)(C)n1nnnc1C(c1ccccc1)N1CCN(Cc2ccccc2)CC1 (stereo unspecified)	none
CCCCN1C(=O)CC(C(=O)OCC)=C1C	none (no result: V1aR counter, OXTR potentiator, OXTR ag)
CCN(CC)CCCN(C(=O)c1ccc(F)cc1)c1nc(-c2ccc(OC)cc2)cs1	M4 antag 46, M4 PAM 59
CCc1ccc2c(c1)Sc1ccccc1CC2N1CCN(C)CC1 (stereo unspecified)	M4 antag 33
CCC1=NN(C(=O)c2ccc(Br)cc2)C(O)(c2ccc(C)cc2)C1 (stereo unspecified)	M4 PAM 22
